Assay results from ChEMBL document CHEMBL1157679, “Substituted aryl malonamates as new serine beta-lactamase substrates: structure-activity studies” (Bioorg Med Chem, 2010).

How the values were obtained:
[1] = substrate: CO[C@@H](C(=O)NCc1ccccc1)C(=O)Oc1cccc(C(=O)O)c1; test: (§1) Activity at Streptomyces R61 DD-peptidase by spectrophotometry; details: Streptomyces sp. R61
In short: (§2)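 Steady-state kinetics in 100 mM MOPS, pH 7.5, 25 °C. Substrate stocks were made in DMSO and diluted into buffer to a final DMSO below 5%. Initial rates of enzyme-catalysed turnover were followed spectrophotometrically. Steady-state parameters were derived from these initial rates. Buffer hydrolysis of the substrates was measured separately as pseudo-first-order rate constants.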

[2] = substrate: C[C@@H](C(=O)NCc1ccccc1)C(=O)Oc1cccc(C(=O)O)c1; test: as §1; details: Streptomyces sp. R61; in short: as §2
[3] = substrate: C[C@H](C(=O)NCc1ccccc1)C(=O)Oc1cccc(C(=O)O)c1; test: as §1; details: Streptomyces sp. R61; in short: as §2
[4] = substrate: O=C(CC(=O)Oc1cccc(C(=O)O)c1)NCc1ccccc1; test: as §1; details: Streptomyces sp. R61; in short: as §2
[5] = substrate: O=C(O)c1cccc(OC(=O)C2CCN(Cc3ccccc3)C2=O)c1; test: as §1; details: Streptomyces sp. R61; in short: as §2
[6] = substrate: O=C(O)c1cccc(OC(=O)C2Cc3ccccc3N(Cc3ccccc3)C2=O)c1; test: as §1; details: Streptomyces sp. R61; in short: as §2
[7] = substrate: CN(Cc1ccccc1)C(=O)CC(=O)Oc1cccc(C(=O)O)c1; test: (§3) Ratio of Kcat to Km for Streptomyces R61 DD-peptidase; details: Streptomyces sp. R61; in short: as §2
[8] = substrate: CO[C@@H](C(=O)NCc1ccccc1)C(=O)Oc1cccc(C(=O)O)c1; test: as §3; details: Streptomyces sp. R61; in short: as §2
[9] = substrate: C[C@@H](C(=O)NCc1ccccc1)C(=O)Oc1cccc(C(=O)O)c1; test: as §3; details: Streptomyces sp. R61; in short: as §2
[10] = substrate: C[C@H](C(=O)NCc1ccccc1)C(=O)Oc1cccc(C(=O)O)c1; test: as §3; details: Streptomyces sp. R61; in short: as §2
[11] = substrate: O=C(CC(=O)N(Cc1ccccc1)Cc1ccccc1)Oc1cccc(C(=O)O)c1; test: as §3; details: Streptomyces sp. R61; in short: as §2
[12] = substrate: O=C(CC(=O)Oc1cccc(C(=O)O)c1)NCc1ccccc1; test: as §3; details: Streptomyces sp. R61; in short: as §2
[13] = substrate: O=C(O)c1cccc(OC(=O)C(Cc2ccccc2)C(=O)NCc2ccccc2)c1; test: as §3; details: Streptomyces sp. R61; in short: as §2
[14] = substrate: O=C(O)c1cccc(OC(=O)C2CCN(Cc3ccccc3)C2=O)c1; test: as §3; details: Streptomyces sp. R61; in short: as §2
[15] = substrate: O=C(O)c1cccc(OC(=O)C2Cc3ccccc3N(Cc3ccccc3)C2=O)c1; test: as §3; details: Streptomyces sp. R61; in short: as §2
[16] = substrate: CN(Cc1ccccc1)C(=O)CC(=O)Oc1cccc(C(=O)O)c1; test: (§4) Activity at Enterobacter cloacae P99 beta-lactamase by spectrophotometry; in short: as §2
[17] = substrate: CO[C@@H](C(=O)NCc1ccccc1)C(=O)Oc1cccc(C(=O)O)c1; test: as §4; in short: as §2
[18] = substrate: CO[C@H](C(=O)NCc1ccccc1)C(=O)Oc1cccc(C(=O)O)c1; test: as §4; in short: as §2
[19] = substrate: C[C@@H](C(=O)NCc1ccccc1)C(=O)Oc1cccc(C(=O)O)c1; test: as §4; in short: as §2
[20] = substrate: C[C@H](C(=O)NCc1ccccc1)C(=O)Oc1cccc(C(=O)O)c1; test: as §4; in short: as §2
[21] = substrate: O=C(CC(=O)N(Cc1ccccc1)Cc1ccccc1)Oc1cccc(C(=O)O)c1; test: as §4; in short: as §2
[22] = substrate: O=C(CC(=O)Oc1cccc(C(=O)O)c1)NCc1ccccc1; test: as §4; in short: as §2
[23] = substrate: O=C(O)c1cccc(OC(=O)C(Cc2ccccc2)C(=O)NCc2ccccc2)c1; test: as §4; in short: as §2
[24] = substrate: O=C(O)c1cccc(OC(=O)C2CCN(Cc3ccccc3)C2=O)c1; test: as §4; in short: as §2
[25] = substrate: O=C(O)c1cccc(OC(=O)C2Cc3ccccc3N(Cc3ccccc3)C2=O)c1; test: as §4; in short: as §2
[26] = substrate: CN(Cc1ccccc1)C(=O)CC(=O)Oc1cccc(C(=O)O)c1; test: (§5) Ratio of Kcat to Km for Enterobacter cloacae P99 beta-lactamase; in short: as §2
[27] = substrate: CO[C@@H](C(=O)NCc1ccccc1)C(=O)Oc1cccc(C(=O)O)c1; test: as §5; in short: as §2
[28] = substrate: CO[C@H](C(=O)NCc1ccccc1)C(=O)Oc1cccc(C(=O)O)c1; test: as §5; in short: as §2
[29] = substrate: C[C@@H](C(=O)NCc1ccccc1)C(=O)Oc1cccc(C(=O)O)c1; test: as §5; in short: as §2
[30] = substrate: C[C@H](C(=O)NCc1ccccc1)C(=O)Oc1cccc(C(=O)O)c1; test: as §5; in short: as §2
[31] = substrate: O=C(CC(=O)N(Cc1ccccc1)Cc1ccccc1)Oc1cccc(C(=O)O)c1; test: as §5; in short: as §2
[32] = substrate: O=C(CC(=O)Oc1cccc(C(=O)O)c1)NCc1ccccc1; test: as §5; in short: as §2
[33] = substrate: O=C(O)c1cccc(OC(=O)C(Cc2ccccc2)C(=O)NCc2ccccc2)c1; test: as §5; in short: as §2
[34] = substrate: O=C(O)c1cccc(OC(=O)C2CCN(Cc3ccccc3)C2=O)c1; test: as §5; in short: as §2
[35] = substrate: O=C(O)c1cccc(OC(=O)C2Cc3ccccc3N(Cc3ccccc3)C2=O)c1; test: as §5; in short: as §2
[36] = compound: O=C(CP(=O)(O)Oc1cccc(C(=O)O)c1)NCc1ccccc1; test: Inhibition of Enterobacter cloacae P99 beta-lactamase assessed as inhibition of cephalothin turnover by spectrophotometry
In short: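 Initial rates of 200 μM cephalothin hydrolysis were measured spectrophotometrically in 100 mM MOPS, pH 7.5, at 25 °C. Compounds were added from DMSO stocks, with final DMSO below 5%.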

[37] = substrate: CN(Cc1ccccc1)C(=O)CC(=O)Oc1cccc(C(=O)O)c1; test: (§6) Activity at Actinomadura R39 DD-peptidase by spectrophotometry; details: Actinomadura sp. R39; in short: as §2
[38] = substrate: CO[C@@H](C(=O)NCc1ccccc1)C(=O)Oc1cccc(C(=O)O)c1; test: as §6; details: Actinomadura sp. R39; in short: as §2
[39] = substrate: C[C@H](C(=O)NCc1ccccc1)C(=O)Oc1cccc(C(=O)O)c1; test: as §6; details: Actinomadura sp. R39; in short: as §2
[40] = substrate: O=C(O)c1cccc(OC(=O)C2CCN(Cc3ccccc3)C2=O)c1; test: as §6; details: Actinomadura sp. R39; in short: as §2
[41] = substrate: CN(Cc1ccccc1)C(=O)CC(=O)Oc1cccc(C(=O)O)c1; test: (§7) Ratio of Kcat to Km for Actinomadura R39 DD-peptidase; details: Actinomadura sp. R39; in short: as §2
[42] = substrate: CO[C@@H](C(=O)NCc1ccccc1)C(=O)Oc1cccc(C(=O)O)c1; test: as §7; details: Actinomadura sp. R39; in short: as §2
[43] = substrate: C[C@H](C(=O)NCc1ccccc1)C(=O)Oc1cccc(C(=O)O)c1; test: as §7; details: Actinomadura sp. R39; in short: as §2
[44] = substrate: O=C(CC(=O)Oc1cccc(C(=O)O)c1)NCc1ccccc1; test: as §7; details: Actinomadura sp. R39; in short: as §2
[45] = substrate: O=C(O)c1cccc(OC(=O)C2CCN(Cc3ccccc3)C2=O)c1; test: as §7; details: Actinomadura sp. R39; in short: as §2
[46] = substrate: O=C(O)c1cccc(OC(=O)C2Cc3ccccc3N(Cc3ccccc3)C2=O)c1; test: as §7; details: Actinomadura sp. R39; in short: as §2

B1: D-alanyl-D-alanine carboxypeptidase (Streptomyces sp. R61), P15555 (protein)
chain: MVSGTVGRGTALGAVLLALLAVPAQAGTAAAADLPAPDDTGLQAVLHTALSQGAPGAMVRVDDNGTIHQLSEGVADRATGRAITTTDRFRVGSVTKSFSAVVLLQLVDEGKLDLDASVNTYLPGLLPDDRITVRQVMSHRSGLYDYTNDMFAQTVPGFESVRNKVFSYQDLITLSLKHGVTNAPGAAYSYSNTNFVVAGMLIEKLTGHSVATEYQNRIFTPLNLTDTFYVHPDTVIPGTHANGYLTPDEAGGALVDSTEQTVSWAQSAGAVISSTQDLDTFFSALMSGQLMSAAQLAQMQQWTTVNSTQGYGLGLRRRDLSCGISVYGHTGTVQGYYTYAFASKDGKRSVTALANTSNNVNVLNTMARTLESAFCGKPTTAKLRSATSSATTVERHEDIAPGIARD
[1]
  Km: 280 µM
  kcat: 9.4 s⁻¹
[2]
  Km: 90 µM
  kcat: 0.12 s⁻¹
[3]
  Km: 320 µM
  kcat: 7.63 s⁻¹
[4]
  Km: 104 µM
  kcat: 0.7 s⁻¹
[5]
  Km: > 200 µM
  kcat: > 3.6 ×10⁻³ /s
[6]
  Km: > 200 µM
  kcat: > 4.2 ×10⁻³ /s
[7]
  kcat/Km: < 0.15 M⁻¹ s⁻¹
[8]
  kcat/Km: 3.3 ×10⁴ /s/M
[9]
  kcat/Km: 1.31 ×10³ /s/M
[10]
  kcat/Km: 2.37 ×10⁴ /s/M
[11]
  kcat/Km: < 0.35 M⁻¹ s⁻¹
[12]
  kcat/Km: 70 M⁻¹ s⁻¹
[13]
  kcat/Km: < 0.2 M⁻¹ s⁻¹
[14]
  kcat/Km: 17.8 M⁻¹ s⁻¹
[15]
  kcat/Km: 21 M⁻¹ s⁻¹

B2: Beta-lactamase (Enterobacter cloacae), P05364 (protein)
chain: MMRKSLCCALLLGISCSALATPVSEKQLAEVVANTITPLMKAQSVPGMAVAVIYQGKPHYYTFGKADIAANKPVTPQTLFELGSISKTFTGVLGGDAIARGEISLDDAVTRYWPQLTGKQWQGIRMLDLATYTAGGLPLQVPDEVTDNASLLRFYQNWQPQWKPGTTRLYANASIGLFGALAVKPSGMPYEQAMTTRVLKPLKLDHTWINVPKAEEAHYAWGYRDGKAVRVSPGMLDAQAYGVKTNVQDMANWVMANMAPENVADASLKQGIALAQSRYWRIGSMYQGLGWEMLNWPVEANTVVEGSDSKVALAPLPVAEVNPPAPPVKASWVHKTGSTGGFGSYVAFIPEKQIGIVMLANTSYPNPARVEAAYHILEALQ
[16]
  Km: 700 µM
  kcat: 0.33 s⁻¹
[17]
  Km: > 1000 µM
  kcat: > 7.4 s⁻¹
[18]
  Km: > 1000 µM
  kcat: > 2.9 s⁻¹
[19]
  Km: 2800 µM
  kcat: 6.6 s⁻¹
[20]
  Km: 60 µM
  kcat: 1.17 s⁻¹
[21]
  Km: 32 µM
  kcat: 0.25 s⁻¹
[22]
  Km: 170 µM
  kcat: 41 s⁻¹
[23]
  Km: 2.6 µM
  kcat: 0.05 s⁻¹
[24]
  Km: 2500 µM
  kcat: 0.12 s⁻¹
[25]
  Km: 1400 µM
  kcat: 0.41 s⁻¹
[26]
  kcat/Km: 4.7 ×10² /s/M
[27]
  kcat/Km: 7.4 ×10³ /s/M
[28]
  kcat/Km: 2.9 ×10³ /s/M
[29]
  kcat/Km: 2.36 ×10³ /s/M
[30]
  kcat/Km: 2.13 ×10⁴ /s/M
[31]
  kcat/Km: 7.9 ×10³ /s/M
[32]
  kcat/Km: 2.45 ×10⁵ /s/M
[33]
  kcat/Km: 1.9 ×10⁴ /s/M
[34]
  kcat/Km: 50 M⁻¹ s⁻¹
[35]
  kcat/Km: 290 M⁻¹ s⁻¹
[36]
  kcat/Km: 45 M⁻¹ s⁻¹

B3: D-alanyl-D-alanine carboxypeptidase (Actinomadura sp. R39), P39045 (protein)
chain: MKQSSPEPLRPRRTGGRGGARRAAALVTIPLLPMTLLGASPALADASGARLTELREDIDAILEDPALEGAVSGVVVVDTATGEELYSRDGGEQLLPASNMKLFTAAAALEVLGADHSFGTEVAAESAPGRRGEVQDLYLVGRGDPTLSAEDLDAMAAEVAASGVRTVRGDLYADDTWFDSERLVDDWWPEDEPYAYSAQISALTVAHGERFDTGVTEVSVTPAAEGEPADVDLGAAEGYAELDNRAVTGAAGSANTLVIDRPVGTNTIAVTGSLPADAAPVTALRTVDEPAALAGHLFEEALESNGVTVKGDVGLGGVPADWQDAEVLADHTSAELSEILVPFMKFSNNGHAEMLVKSIGQETAGAGTWDAGLVGVEEALSGLGVDTAGLVLNDGSGLSRGNLVTADTVVDLLGQAGSAPWAQTWSASLPVAGESDPFVGGTLANRMRGTAAEGVVEAKTGTMSGVSALSGYVPGPEGELAFSIVNNGHSGPAPLAVQDAIAVRLAEYAGHQAPEGARMMRGPVQGSGELECSWVQAC
[37]
  Km: > 1000 µM
  kcat: > 3 ×10⁻³ /s
[38]
  Km: 53 µM
  kcat: 2.81 s⁻¹
[39]
  Km: > 1000 µM
  kcat: > 0.73 s⁻¹
[40]
  Km: > 1000 µM
  kcat: > 8 ×10⁻³ /s
[41]
  kcat/Km: 3 M⁻¹ s⁻¹
[42]
  kcat/Km: 5 ×10⁴ /s/M
[43]
  kcat/Km: 7.28 ×10² /s/M
[44]
  kcat/Km: < 1.5 M⁻¹ s⁻¹
[45]
  kcat/Km: 8 M⁻¹ s⁻¹
[46]
  kcat/Km: < 20 M⁻¹ s⁻¹
